Data taken from ChEMBL document CHEMBL1158617, “New estrogenic compounds isolated from Broussonetia kazinoki” (Bioorg Med Chem Lett, 2010).
Calls of active or inactive are those of the source. No cut-off for these calls is given here.

Key:
MCF7 [1] = test: Up-regulation of progesterone receptor gene expression in human MCF7 cells at 10 uM after 24 hrs by RT-PCR analysis; type: functional, cell-based
Outline: (§1)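 MCF-7 cells were treated 24 h with compounds at 10 µM. Steady-state mRNA levels were quantified by qPCR, with constitutive human β-actin mRNA as internal control, relative to untreated control.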

MCF7 [2] = test: Up-regulation of pS2 gene expression in human MCF7 cells at 10 uM after 24 hrs by RT-PCR analysis; type: functional, cell-based; outline: as §1
MCF7 [3] = test: Down-regulation of ERalpha mRNA expression in human MCF7 cells at 10 uM after 24 hrs by RT-PCR analysis; type: functional, cell-based; outline: as §1
MCF7 [4] = test: Down-regulation of ERalpha mRNA expression in human MCF7 cells at 10 uM after 24 hrs by SDS PAGE and immunoblot analysis; type: functional, cell-based; conditions: in the assay text read “protein” for “mRNA”
Outline: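 MCF-7 cells were treated 24 h with 10 µM compounds, with 10 nM E2 as reference. Total protein extracts were run on SDS–PAGE and immunoblotted with anti-ER-α and anti-β-actin antibodies. ER-α protein was compared with control.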

Estrogen receptor [5] = molecular target: T1, Estrogen receptor (Homo sapiens, UniProt P03372); test: Displacement of [3H]17-beta-estradiol from human recombinant full length ERalpha
T1 sequence (P03372 whole entry): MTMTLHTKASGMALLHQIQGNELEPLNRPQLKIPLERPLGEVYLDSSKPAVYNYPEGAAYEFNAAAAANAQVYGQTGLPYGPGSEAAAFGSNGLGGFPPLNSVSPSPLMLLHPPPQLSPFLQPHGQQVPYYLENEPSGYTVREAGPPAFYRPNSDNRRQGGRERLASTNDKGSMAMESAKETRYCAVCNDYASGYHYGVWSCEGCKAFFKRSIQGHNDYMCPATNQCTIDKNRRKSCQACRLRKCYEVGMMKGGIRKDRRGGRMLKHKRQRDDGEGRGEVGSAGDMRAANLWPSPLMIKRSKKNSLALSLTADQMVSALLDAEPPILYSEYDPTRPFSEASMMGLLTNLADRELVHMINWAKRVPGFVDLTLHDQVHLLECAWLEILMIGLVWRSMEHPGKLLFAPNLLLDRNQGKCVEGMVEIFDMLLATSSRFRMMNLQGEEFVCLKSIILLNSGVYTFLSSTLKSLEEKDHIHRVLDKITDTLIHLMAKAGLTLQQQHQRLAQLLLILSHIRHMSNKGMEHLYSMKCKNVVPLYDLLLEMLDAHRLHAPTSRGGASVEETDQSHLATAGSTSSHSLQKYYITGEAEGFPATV
Outline: (§2)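 Competitive ligand-binding assay with recombinant human ER-α or ER-β. Test compounds displace the labelled estrogen ligand, and IC50 is derived from the displacement curves.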

Estrogen receptor beta [6] = molecular target: T2, Estrogen receptor beta (Homo sapiens, UniProt Q92731); test: Displacement of [3H]17-beta-estradiol from human recombinant full length ERbeta; outline: as §2
[7] = molecular target: T3, Estrogen receptor (Homo sapiens) (UniProt P03372); test: Displacement of [3H]17-beta-estradiol from human recombinant full length ERalpha relative to estradiol
T3 sequence (whole entry): T1 sequence (P03372 whole entry)
Outline: (§3)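 Relative binding affinity is taken from the competitive binding IC50s against recombinant human ER-α or ER-β. RBA = 100 × IC50(E2)/IC50(compound).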

Estrogen receptor beta [8] = molecular target: T2, Estrogen receptor beta; test: Displacement of [3H]17-beta-estradiol from human recombinant full length ERbeta relative to estradiol; outline: as §3
Homo sapiens = species on record: Homo sapiens; test: Selectivity ratio of IC50 for human recombinant full length ERbeta to IC50 for human recombinant full length ERalpha
Estrogen receptor beta [9] = molecular target: T2, Estrogen receptor beta; test: Transactivation of human recombinant ERbeta expressed in african green monkey CV1 cells co-expressing ERE-Luc after 24 hrs by luciferase reporter gene assay; type: cell-based, CV-1
Outline: (§4)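 CV-1 cells were transfected with an ERE-Luc reporter plus a hER-α or hER-β expression vector. Cells were incubated 24 h with compounds, then lysed, and luciferase expression was measured. Data are mean ± SD (n = 3), and EC50 comes from the dose-response.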

[10] = molecular target: T3, Estrogen receptor (Homo sapiens); test: Transactivation of human recombinant ERalpha expressed in african green monkey CV1 cells co-expressing ERE-Luc after 24 hrs by luciferase reporter gene assay in presence of ER antagonist ICI 182780; type: functional, cell-based; conditions: CV-1
Estrogen receptor [11] = molecular target: T1, Estrogen receptor; test: Transactivation of human recombinant ERalpha expressed in african green monkey CV1 cells co-expressing ERE-Luc after 24 hrs by luciferase reporter gene assay; type: cell-based, CV-1; outline: as §4

T2 sequence (Q92731 whole entry): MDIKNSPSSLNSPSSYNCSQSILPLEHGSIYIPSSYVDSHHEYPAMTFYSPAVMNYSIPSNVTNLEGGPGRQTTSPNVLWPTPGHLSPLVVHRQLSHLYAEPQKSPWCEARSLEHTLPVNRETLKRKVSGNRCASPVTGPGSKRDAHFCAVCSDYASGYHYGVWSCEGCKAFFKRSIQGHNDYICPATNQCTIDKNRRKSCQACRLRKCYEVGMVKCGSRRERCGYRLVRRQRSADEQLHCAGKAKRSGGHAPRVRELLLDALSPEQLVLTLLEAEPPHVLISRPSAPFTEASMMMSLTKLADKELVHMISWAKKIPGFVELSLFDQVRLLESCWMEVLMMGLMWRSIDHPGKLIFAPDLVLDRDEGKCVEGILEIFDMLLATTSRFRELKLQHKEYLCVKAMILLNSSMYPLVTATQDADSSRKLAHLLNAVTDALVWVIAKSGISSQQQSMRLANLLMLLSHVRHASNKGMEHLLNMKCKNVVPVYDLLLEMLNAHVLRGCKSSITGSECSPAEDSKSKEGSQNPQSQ

With `CC(C)=CCc1c([C@H]2CCc3ccc(O)cc3O2)ccc(O)c1O` [KAZINOL U] the Activity (MCF7 [1]) was “Active”, the Activity (MCF7 [2]) was “Active” and the Activity (MCF7 [3]) was “Active”. For the same compound, the Activity (MCF7 [4]) was “Active”, the IC50 (Estrogen receptor [5]) was 57.2 µM and the IC50 (Estrogen receptor beta [6]) was 41.7 µM. For the same compound, the RBA [7] was 0.01%, the RBA (Estrogen receptor beta [8]) was 0.017% and the Ratio IC50 (Homo sapiens) was 1.7.

In the case of `Oc1ccc([C@H]2CCc3ccc(O)cc3O2)cc1` [TUPICHINOL C], the Activity (MCF7 [1]) is reported as “Active”, the Activity (MCF7 [2]) is reported as “Active” and the Activity (MCF7 [3]) is reported as “Active”. For the same compound, the Activity (MCF7 [4]) was “Active”, the IC50 (Estrogen receptor [5]) was 26.2 µM and the IC50 (Estrogen receptor beta [6]) was 14.7 µM. The RBA [7] was 0.021%, the RBA (Estrogen receptor beta [8]) was 0.048% and the Ratio IC50 (Homo sapiens) was 2.29.

In the case of `CC(C)=CCc1c([C@H]2CCc3ccc(O)cc3O2)cc(O)c(O)c1CC=C(C)C`, the Activity (MCF7 [1]) is reported as “Active”, the Activity (MCF7 [2]) is reported as “Active” and the Activity (MCF7 [3]) is reported as “Active”. The Activity (MCF7 [4]) was “Active”, the IC50 (Estrogen receptor [5]) was 151 µM and the IC50 (Estrogen receptor beta [6]) was 96 µM. For the same compound, the RBA [7] was 0.004%, the RBA (Estrogen receptor beta [8]) was 0.007% and the Ratio IC50 (Homo sapiens) was 1.75.

In the case of `COc1ccc(CCCc2ccc(O)cc2)c(O)c1` [BROUSSONIN A], the Activity (MCF7 [1]) is reported as “Active”, the Activity (MCF7 [2]) is reported as “Active” and the Activity (MCF7 [3]) is reported as “Active”. For the same compound, the Activity (MCF7 [4]) was “Active”, the EC50 (Estrogen receptor beta [9]; cv-1) was “Dose-dependent effect” and the EC50 (Estrogen receptor beta [9]; read-out: EC50) was 0.53 µM. The Activity [10] was “inactive”, the EC50 (Estrogen receptor [11]; cv-1) was “Dose-dependent effect” and the EC50 (Estrogen receptor [11]; read-out: EC50) was 1.59 µM. For the same compound, the IC50 (Estrogen receptor [5]) was 8.1 µM, the IC50 (Estrogen receptor beta [6]) was 1.8 µM and the RBA [7] was 0.069%. It also gave an RBA (Estrogen receptor beta [8]) of 0.394% and a Ratio IC50 (Homo sapiens) of 5.71.
